From PubChem BioAssay
UBC13 inh – inhibitors of human UBC13 polyubiquitin chain formation | TR-FRET | 330,000 tested, 0.47% active | inhibition, % at 20 µM; in the data active = inhibition above about 45%, passing the limit was not always enough
Target sequence (P61088 whole entry, looked up): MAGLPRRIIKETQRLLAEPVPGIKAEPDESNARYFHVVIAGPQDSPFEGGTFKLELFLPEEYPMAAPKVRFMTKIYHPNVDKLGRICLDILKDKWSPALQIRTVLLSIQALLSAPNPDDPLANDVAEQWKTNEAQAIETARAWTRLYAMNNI
SENP8 block-1 – blocks the human protease SENP8; inhibition, % at 10 µM; 330,000 tested, 1.2% active; AID 2540; purified SENP8, Z-RLRGG-aminoluciferin cleavage, luminescence; Q96LD8; in the data active = inhibition above about 50%
Target sequence (Q96LD8 whole entry, looked up): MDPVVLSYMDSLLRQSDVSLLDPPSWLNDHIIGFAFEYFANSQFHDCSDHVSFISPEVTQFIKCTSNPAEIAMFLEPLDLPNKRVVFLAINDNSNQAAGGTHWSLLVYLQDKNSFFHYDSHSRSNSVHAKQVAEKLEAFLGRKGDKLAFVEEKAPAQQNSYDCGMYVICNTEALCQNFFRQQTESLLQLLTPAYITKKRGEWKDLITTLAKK
SENP8 block-2 – blocks human SENP8 cleavage of Nedd8 substrate | Q96LD8 | recombinant SENP8, Nedd8 substrate fluorescence | inhibition, % at 20 µM | 360,000 tested, 0.64% active | AID 602440; in the data active = inhibition mostly above about 40%, no sharp cut-off; inactive = mostly below about 27%
SENP7 block – SENP7 protease inhibition. Q9BQF6. AID 434973. recombinant SENP7, Z-RLRGG-aminoluciferin luminescence, 40 min. 330,000 tested, 1.5% active. inhibition, % at 5 µM;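 active = inhibition above about 50% at the single test dose, limit read from the data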;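 note: plate controls were DMSO with enzyme for no effect and no enzyme buffer wells for full effect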
Apaf1 inhib – inhibitors of human Apaf-1 apoptosome. O14727. reconstituted apoptosome caspase-3 activity, DEVD-Rh110 fluorescence. inhibition, % at 20 µM. 330,000 tested, 0.71% active. AID 489030; active = inhibition of at least 40% at 20 µM;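 note: plate controls were DMSO wells for no effect and DEVD-CHO caspase inhibitor wells for full effect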
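Material: reconstituted apoptosome with Apaf-1, cytochrome c, caspase-9, procaspase-3, dATP; medium: pH 7.5 Hepes buffer with CHAPS, BSA, DTT; also added: cytochrome c and DEVD-Rh110 substrate; timing: 30 min plus 50 min, RT; signal: Rh110 fluorescence intensity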
SENP6 block – blocks the human protease SENP6 | Q9GZR1 | Recombinant SENP6 catalytic domain, aminoluciferin luminescence | inhibition, % at 10 µM | 330,000 tested, 1.8% active | AID 2599;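 active = inhibition above about 50% at the single tested dose, limit read from the data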;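 note: plate controls were DMSO wells with enzyme for no effect and DMSO wells lacking enzyme for full effect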
SENP8 conf – SENP8 (human) inhibition, single concentration confirmation | shares compounds with SENP8 block-2 | purified SENP8, Nedd8-AMC/pro-Nedd8 cleavage fluorescence, 30 min | inhibition, % at 25 µM | 1,400 tested, 15% active; in the data active = inhibition mostly above about 39%, no sharp cut-off; inactive = mostly below about 34%
Active calls of the source: *; nt = no result shown. Hits are enriched below; roughly 3.1% of the tested compounds scored in any of these assays.

SMILES	UBC13 inh	SENP8 block-1	SENP8 block-2	SENP7 block	Apaf1 inhib	SENP6 block	SENP8 conf
CCCCN(C=O)c1c(CC)nc2ccc(C(=O)N3CCN(c4ccccc4)CC3)cn12	nt	nt	-8	nt	nt	nt	nt
CC1=NN(c2ccccc2C)C(=O)C1	nt	nt	51*	nt	nt	nt	22
CCOC(=O)c1ccc(-n2c(CN3CCOCC3)nc3ccc([N+](=O)[O-])cc3c2=O)cc1	-7	10	35	5	-25	-8	nt
COc1ccc(N2C(=O)Cc3ccccc3C2=O)cc1	2	8	84*	19	7	39	38
COc1ccc(NCc2nnc(SCC(=O)Nc3ccccc3OC)o2)cc1	-9	2	46*	-7	12	-4	37
CCS(=O)(=O)N1CCCC(C(=O)N2CCc3ccccc3C2)C1 (stereo not drawn)	3	5	53*	4	10	1	54*
CCN(CC)c1ncnc2c1cnn2Cc1ccc(Cl)cc1	-1	1	41*	5	-4	13	3
CC(C)(C)C(=O)N1CCN(c2ccc(NC(=O)c3ccc([N+](=O)[O-])o3)cc2)CC1	-17	6	48*	12	1	12	27
Cn1c(Cc2ccccc2)nnc1SCC(=O)c1cccs1	1	3	40*	2	-2	19	13
CCCC(=O)N1CCC1(C)C(=O)NS(=O)(=O)c1ccccc1Cl (stereo not drawn)	nt	nt	13	nt	nt	nt	nt
Cc1ccc2sc(NNC(=O)c3cc(=O)c4ccccc4o3)nc2c1C	-92	94*	66*	19	13	96*	25
Cn1c(=O)c2c(ncn2CC(=O)OCC(=O)c2ccc(Br)cc2)n(C)c1=O	nt	nt	-7	nt	nt	nt	nt
COc1cc(/C=N/N2CCOCC2)ccc1OCc1ccc(Cl)cc1	-8	4	42*	6	5	23	8
Cc1noc(C)c1NC(=O)N1C[C@H](O)COC[C@H]2O[C@@H](CC(=O)NCC3CCCCC3)CC[C@@H]21	nt	nt	5	nt	nt	nt	nt
c1ccc(Sc2ccccn2)cc1	6	-4	40*	-9	-12	-16	15
C=CCn1c(N)c(C(=O)Nc2ccc(C)c(C)c2)c2nc3ccccc3nc21	13	4	-96	2	23	21	nt
O=C(Nc1ccc(O)cc1)C1CC=CCC1 (stereo not drawn)	-7	-2	41*	2	-2	5	49*
CC[C@@H]1CC2=C(C(=O)OC(C)(C)O2)[C@@H](c2ccc(Cl)cc2)O1	nt	nt	13	nt	nt	nt	nt
COc1ccccc1C(=O)N1CCN(S(=O)(=O)c2ccccc2)CC1	-14	-6	46*	2	1	-12	20
COc1cccc(/C=C2/SC(=S)N(CCCC(=O)Nc3ccc(O)cc3)C2=O)c1	5	-12	21	0	1	5	nt
O=C(O)Cc1ccc2ocnc2c1	-6	7	8	5	0	13	nt
CC(=O)Nc1ccc(S(=O)(=O)N[C@@H](C)C(=O)OCc2cc([N+](=O)[O-])cc3c2OCOC3)cc1	2	4	45*	3	-8	12	-1
CC(C)(C)C(=O)NCCCc1nc2ccccc2n1CCCOc1ccc(Cl)cc1	5	-2	41*	6	20	-14	25
COC(=O)c1ccc(CSc2ccccc2NC(=S)Nc2cccc(SC)c2)o1	nt	nt	-2	nt	nt	nt	nt
Cc1cccc(NC(=O)c2ccc(OCC3CCCO3)cc2)c1C (stereo not drawn)	6	-16	17	-3	-2	-1	nt
SMILES	UBC13 inh	SENP8 block-1	SENP8 block-2	SENP7 block	Apaf1 inhib	SENP6 block	SENP8 conf
CCOC(=O)c1ccc(NC(=S)Nc2ccccc2)cc1	1	0	13	12	5	7	nt
COc1ccc(-c2nc[nH]c2[N+](=O)[O-])cc1	-9	1	49*	-7	2	-6	17
Cc1nc(NC(=O)c2ccccc2)sc1-c1cc(C(=O)N2CCOCC2)nn1Cc1ccccc1	nt	nt	-69	nt	nt	nt	nt
O=C(Nc1ccc(N2CCN(C(=O)c3ccccc3)CC2)cc1)c1ccc([N+](=O)[O-])o1	nt	nt	51*	nt	nt	nt	31
COCCNC(=S)N/N=C/c1ccc([N+](=O)[O-])cc1	-19	-7	43*	-3	-16	-21	23
Cc1cc(C(=O)N/N=C/c2ccc([N+](=O)[O-])s2)c2ccccc2n1	-9	8	46*	0	11	32	28
CC(=O)NC(c1ccccc1)c1nc(-c2cccs2)cs1 (stereo not drawn)	nt	nt	-1	nt	nt	nt	nt
Nc1c(NCCCN2CCOCC2)c2ccccc2oc1=O	-3	4	38*	0	-14	5	-6
COC(=O)C(C(=O)OC)[C@@H]1C=C[C@H](C[N+](=O)[O-])N(C(C)=O)C1	nt	nt	2	nt	nt	nt	nt
CN(C)c1cccc2c(S(=O)(=O)NC(=O)[C@H]3O[C@@H](n4cnc5c(N)ncnc54)[C@H](O)[C@@H]3O)cccc12	nt	nt	-359	nt	nt	nt	nt
COc1ccc(NC(=O)c2cccc(S(=O)(=O)N3CCOCC3)c2)cn1	-4	6	80*	0	-11	-3	5
COc1cc(NC(C)=O)c2ncccc2c1[N+](=O)[O-]	-11	-12	48*	2	18	-1	8
Cn1c(NCCN2CCCC2)nc2cc(-c3ccsc3)sc2c1=O	nt	nt	-43	nt	nt	nt	nt
O=C(COC(=O)c1cc(S(=O)(=O)N2CCOCC2)ccc1Cl)Nc1ccc2c(c1)OCO2	6	-2	45*	4	12	-7	11
CNc1cc([N+](=O)[O-])ccc1N/C=C/C(=O)c1cccs1	-67	-10	42*	-11	13	9	19
CCNC(=O)C1(C)CCCN(Cc2ccc(-n3ccnc3)cc2)C1 (stereo not drawn)	nt	nt	11	nt	nt	nt	nt
Cc1cccc(N2C(=O)C(Cl)=C(N3CCOCC3)C2=O)c1	-14	-4	46*	-12	1	0	2
O=C1CC(c2ccco2)CC(O)=C1C=NCC1CCNCC1 (stereo not drawn)	-4	8	65*	5	18	7	12
CCc1nc2ccc(C(=O)NCc3ccccc3OC)cn2c1N(CC)Cc1cccc(Br)c1	nt	nt	-16	nt	nt	nt	nt
COCCNC(=O)C1CCCN(C(=O)c2cccnc2Oc2ccccc2)CC1 (stereo not drawn)	nt	nt	15	nt	nt	nt	nt
CCC(=O)NC(c1cccs1)c1cc([N+](=O)[O-])c2cccnc2c1OC (stereo not drawn)	nt	nt	96*	nt	nt	nt	34
Cc1cc(O)c(Sc2ncn[nH]2)cc1NS(=O)(=O)c1ccc(Cl)cc1	6	0	18	8	-1	0	nt
O=C1c2c(O)cc(O)cc2O[C@H](c2ccc(O)c(O)c2)[C@H]1O	14	10	10	-2	-15	-20	nt
CCC(=O)NC1=C(Nc2ccc(N)cc2)C(=O)c2ccccc2C1=O	-226	6	37	7	15	21	nt
C=CCc1ccc(OC(=O)c2ccccc2)c(OC)c1	9	-16	48*	-4	3	-9	12
